# Most compounds without a hit are left out; they make up all but 2.7% or so of the library.
# IMP-1 inhibitor – inhibitors of Pseudomonas aeruginosa IMP-1 metallo-beta-lactamase; 290,000 tested, 0.45% active; inhibition, % at 5.6 µM; purified IMP-1, nitrocefin hydrolysis, epi-absorbance fluorescence;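 active = inhibition above the mean plus 3 SD of all compounds in the same screening run, cut at about 4.5% in these data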;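 note: 0% = IMP-1 with DMSO and 100% = DMSO wells lacking enzyme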
#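 assay system = purified recombinant IMP-1 metallo-beta-lactamase enzyme | schedule = 15 min preincubation plus 25 min reaction at 25 °C | signal = Epi-absorbance fluorescence, 480 nm excitation, 530 nm emission | read-out basis = percent inhibition from optical density relative to buffer-blank wells | controls = IMP-1 with DMSO as 0%, enzyme-free DMSO as 100%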
# Fh CTSL1 inh – cathepsin L1 inhibition, PFM18AAP counter-screen; inhibition, % at 5.96 µM; recombinant F. hepatica cathepsin L1, Z-Leu-Arg-MCA fluorescence; 300,000 tested, 0.49% active;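 active = inhibition above the mean of all tested compounds plus 3 SD, set per screening campaign, cut at about 17% in these data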;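 note: 0% = plate median of test compound wells and 100% = 1 µM Z-Phe-Ala-diazomethylketone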
# VIM-2 inhibitor – inhibitors of Pseudomonas aeruginosa VIM-2 metallo-beta-lactamase | purified VIM-2, nitrocefin hydrolysis, epi-absorbance fluorescence | inhibition, % at 5.6 µM | 290,000 tested, 0.89% active | AID 1527;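 active = inhibition above the mean of all tested compounds plus 3 SD, cutoff set per screening run, cut at about 7.5% in these data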;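 note: red hydrolysis product quenches plate fluorescence so inhibitors raise well fluorescence; 0% = enzyme with DMSO and 100% = DMSO without enzyme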
# M18AAP inhibitor – blocks P. falciparum M18 aspartyl aminopeptidase; recombinant PfM18AAP, H-Glu-NHMec fluorogenic cleavage; inhibition, % at 7.35 µM; 290,000 tested, 1.2% active;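 active = inhibition above the campaign mean inhibition over all tested compounds plus 3 SD, cut at about 28% in these data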;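 note: 0% = plate median of test compound wells and 100% = 2 mM ZnCl2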
# An asterisk follows results filed as active; . = no result given.
SMILES,IMP-1 inhibitor,Fh CTSL1 inh,VIM-2 inhibitor,M18AAP inhibitor
CCOC(=O)Cc1csc(N/N=C\c2ccc(N(C)C)cc2)n1,-3.5,18.9*,-4.1,38.4*
COc1ccc(/C=C2\OC(=S)N(C)C2=O)cc1,-1.1,2.6,-2.5,-2.1
CC1=NNC(=O)/C1=C\c1cn(-c2ccccc2)nc1-c1cccs1,-1.6,2.1,-5.7,44.9*
CCCN(CCC)c1cc(Cl)nc(N)n1,-1.8,0.8,0.6,-12.3
CC(C)Nc1nc(C#N)nc(NC(C)C)n1,-3.5,57.1*,-1.3,3.6
COc1ccc(CN(C)Cc2c(O)ccc3cc(Br)ccc23)cc1OC,-0.8,1.3,-0.5,1.9
N=c1c(C(=O)NC2CCCCC2)cc2c(=O)n3ccccc3nc2n1Cc1ccccc1,-2.2,4.1,5.5,0.3
COc1ccc(-n2nc3c(N4CCC(C(=O)N5CCCCCC5)CC4)nnc(C)c3c2C)cc1,-5.5,27.8*,1.0,4.5
O=C1COc2ccc(C(=O)COC(=O)CNC(=O)C3CCCCC3)cc2N1,-2.4,31.2*,0.2,5.2
O=C(Cn1c(=O)c2cccn2c2ccccc21)NCCc1ccc(Cl)cc1,13.2*,1.0,3.3,-14.5
Cc1c(/C=C(\CC(=O)O)c2nc3ccccc3s2)cc(C#N)n1C,-2.2,-5.5,-1.3,5.4
Cn1c(=O)n(C)c2cc(/C=N/NC(N)=S)ccc21,-3.0,32.7*,2.9,9.4
O=C(NCCCn1ccnc1)C(=O)NCC(c1cccnc1)N1CCN(c2ccc(F)cc2)CC1 (stereo not given),-3.0,1.9,-0.5,0.8
CCN(CCNC(=O)C1CCCN(S(=O)(=O)CC)C1)c1ccccc1 (stereo not given),-1.8,1.1,-1.8,20.1
COc1cc2[nH]c3c(=O)n(N)c(=O)[nH]c3c2cc1OC,-0.3,-1.1,1.5,4.7
CC(=O)n1cc([C@@H]2C=C(C(=O)NCc3ccccc3)O[C@H](OCc3ccc(CO)cc3)C2)c2ccccc21,.,0.3,.,.
O=C(O)CCCCCN1C(=O)/C(=C\c2cn(-c3ccccc3)nc2-c2cccs2)SC1=S,-3.5,2.6,-1.8,0.3
Cc1nc2cc(C(=O)OCC(=O)Nc3ccc(C#N)cc3)ccc2n1-c1ccccc1,-3.9,1.8,-0.9,-11.6
CCOC(=O)C(=CNc1cc(C)ccc1[N+](=O)[O-])C(=O)OCC,-2.1,1.2,-0.6,1.0
COc1ccc(N2C(=NC(=O)C3CCCCC3)SC3CS(=O)(=O)CC32)c(OC)c1 (stereo not given),-2.3,1.3,-6.2,4.3
COc1ccc(Cl)cc1C(=O)OCC(=O)N(C)CC(=O)Nc1ccc(F)cc1,.,0.4,.,.
C=CCN1/C(=C2/SC(=S)N(C)C2=O)Sc2ccccc21,-2.3,-2.1,-1.2,1.4
CC(C)CCNC(=O)NC(=O)COc1ccccc1C#N,5.4*,3.7,-0.7,-3.4
CC(=O)Nc1ccc(S(=O)(=O)N2CCN(C(=O)c3ncoc3-c3ccccc3C)CC2)cc1,0.6,-1.4,-1.5,-13.6
CCn1c(SCc2nc3sc(C(=O)O)c(C)c3c(=O)[nH]2)nc2ccccc21,-3.7,0.0,-3.8,33.0*
SMILES,IMP-1 inhibitor,Fh CTSL1 inh,VIM-2 inhibitor,M18AAP inhibitor
CCCCS/C(N)=N/N=C/c1cc(C)ccc1O,-2.1,0.1,-7.1,29.5*
CC(C)NC(=O)/C(C#N)=C/c1ccc(N(C)C)o1,-3.8,6.0,-3.5,4.7
CCc1ccc(N(C(=O)CCC(=O)Nc2cc(C)on2)C(C(=O)NC(C)(C)C)c2ccc(OC)cc2)cc1 (stereo not given),-0.9,1.7,-3.6,1.7
NC(CSS(=O)(=O)O)=NCCC12CC3CC(CC(O)(C3)C1)C2,5.4*,-2.5,0.3,17.6
O=S(=O)(O)CCS,.,0.7,.,.
O=C(CCN1C(=O)/C(=C/c2ccco2)SC1=S)Nc1ccc(C(=O)O)c(O)c1,1.9,3.6,-2.9,28.4*
O=C(NCc1ccco1)/C(=C\C=C\c1ccccc1)NC(=O)c1ccco1,-2.7,16.7*,-0.2,-13.7
O=C(/C=C/c1ccco1)NC(=S)Nc1cccc(C(=O)O)c1,8.9*,-0.3,-4.3,19.1
CCCCCOC(=O)C1C2C=CC3(CN(c4ccccc4C)C(=O)C13)O2 (stereo not given),-3.9,18.6*,-3.6,-6.3
COc1ccc(OC)c(C(=O)COC(=O)CNC(=O)C2CCCCC2)c1,-2.9,33.2*,-1.2,3.3
COc1ccc(OC)c(S(=O)(=O)N(C)CC(=O)N2CCN(c3ccccc3F)CC2)c1,17.1*,1.5,0.2,-4.6
O=C(NNC(=S)NCc1ccco1)c1ccc(S(=O)(=O)N2CCOCC2)cc1,-0.9,3.3,-4.9,17.2
CNC(=O)c1cccc(NC(=O)c2ccccc2OCc2ccccc2)c1,-2.1,1.2,0.6,-1.4
O=C(Nc1nncs1)c1ccc2c(c1)OCO2,-0.8,7.7,-4.5,28.7*
CCN(CC)C(C(=O)NC1CCCCC1)c1ccc(C)cc1 (stereo not given),-1.1,-2.0,-0.2,-13.9
Cc1c(C)n(Cc2ccc(F)cc2)c2ccc(C(=O)NCCN3CCOCC3)cc12,-4.1,2.9,-1.2,1.8
NS(=O)(=O)c1ccc(NC(=O)NC2CC(=O)N(c3ccc4c(c3)OCCO4)C2)cc1 (stereo not given),.,2.5,.,.
O=C(CSc1ncn[nH]1)Nc1ccc(S(=O)(=O)Nc2ncccn2)cc1,-3.2,1.1,-0.2,30.0*
O=C(O)c1cccc(Nc2c3ccccc3nc3ccccc23)c1,0.7,3.9,5.2,5.4
COc1ccccc1N(/N=C1\Sc2ccccc2C1=O)C(C)=O,-2.1,30.4*,-1.6,1.1
O=C(NCCCN1CCCCC1)c1ccc2c(c1)NC(=O)C(N1CCCCC1)S2 (stereo not given),5.2*,-0.3,0.4,12.0
O=C1OC(/C(=C\Nc2cc(Cl)ccc2O)[N+](=O)[O-])c2ccccc21 (stereo not given),-2.6,4.6,0.8,41.3*
CCOc1ccc(/C=C2\SC(=S)NC2=O)cc1OC,-3.7,3.5,-2.8,3.2
CCCCNC(=O)c1oc2ccc(S(=O)(=O)N3CCCC3)cc2c1C,5.9*,-0.4,-2.5,-0.1
CCCc1cc(=O)oc2cc(C)c(CN3CCCC3)c(O)c12,7.7*,-1.3,3.5,2.1
CC(=O)n1cc([C@@H]2C=C(C(=O)O)O[C@H](OCc3ccc(CO)cc3)C2)c2ccccc21,-0.9,-1.5,8.8*,-10.6
N=c1c(C(=O)NC2CCCCC2)cc2c(=O)n3ccccc3nc2n1Cc1cccnc1,-1.9,3.7,8.2*,0.4
Cc1ccc(SCc2cc(=O)n3ccsc3n2)c(C)c1,-4.0,-1.5,-3.1,-5.7
O=C(NCCN1CCOCC1)c1ccc2c(c1)N(Cc1ccccc1)C(=O)CS2,-3.8,32.0*,0.8,-16.6
CC(=O)Nc1ccc2c(c1)nc1n2CCN(C2CCCCC2)C1,-2.5,.,-4.8,5.1
